Measurements reported in ChEMBL document CHEMBL1154891, “Cytotoxic acylphloroglucinol derivatives from the twigs of Garcinia cowa” (J Nat Prod, 2010).
Activity calls are given as the source filed them. The calls are words filed in the database; no cut-off is given here.

Key:
[1] = tested on: HT-29; assay: Cytotoxicity against human HT-29 cells at 5 uM after 24 hrs by MTT assay; assay type: functional
[2] = tested on: HCT-116; assay: Cytotoxicity against human HCT116 cells at 5 uM after 24 hrs by MTT assay; assay type: functional, cell-based
[3] = tested on: HT-29; assay: Cytotoxicity against human HT-29 cells after 24 hrs by MTT assay; assay type: functional, cell-based; conditions: HT-29, 24 h
Procedure, shortened: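 MTT read-out: 3 h at 37 °C, DMSO solubilization, A570 with 620 nm background. Viability relative to untreated control; IC50 derived. Cisplatin in saline run in parallel as positive control. Mean + SEM.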

[4] = Cytotoxicity against human CCD-18Co cells at 5 uM after 24 hrs by MTT assay; assay type: cell-based
Procedure, shortened: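 CCD-18Co colon fibroblasts grown in MEM with 10% FBS and HEPES at 37 °C, 5% CO2, seeded overnight at 7 × 10^3 cells/well. MTT added for 3 h at 37 °C, formazan dissolved in DMSO, A570 read with 620 nm background subtraction. Untreated = 100%. Triplicate, ≥3 independent experiments, mean + SEM.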

[5] = Cytotoxicity against human CCD-18Co cells at 5 uM after 24 hrs by MTT assay

Row | Structure (SMILES) | Activity [1] | Activity [2] | IC50 [3] | Activity [4] | Activity [5]
1 | CC(C)=CC[C@@H]1C[C@@]23C[C@@H](CC=C(C)C)C(C)(C)[C@](CC=C(C)C)(C(=O)C(C(=O)c4ccc(O)c(O)c4)=C2OC1(C)C)C3=O | Active | Active | 5.1 µM | Non-toxic | Non-toxic
2 | CC(C)=CC[C@H]1C[C@@]23C[C@@H](CC=C(C)C)C(C)(C)[C@@](CC=C(C)C)(C(=O)C(C(=O)c4ccc(O)c(O)c4)=C2OC1(C)C)C3=O [CAMBOGIN] | Active | Active | – | Non-toxic | Non-toxic
3 | CC(C)=CCC/C(C)=C/C[C@H]1CC(C)(C)OC2=CC(=O)[C@]3(CC=C(C)C)C(=O)[C@@]21CC[C@]3(C)CCC=C(C)C [GARCICOWIN A] | – | – | – | Non-toxic | Non-toxic
4 | CC(C)=CCC/C(C)=C/C[C@@H]1C[C@]2(CC=C(C)C)C(=O)[C@@](CC=C(C)C)(C(=O)C(C(=O)c3cccc(O)c3)=C2O)[C@@]1(C)CCC=C(C)C [GARCICOWIN B] | – | – | – | Non-toxic | Non-toxic
5 | C=C(C)[C@@H]1C[C@]23C[C@@H](CC=C(C)C)C(C)(C)[C@](CC=C(C)C)(C(=O)C(C(=O)c4ccc(O)c(O)c4)=C2O[C@H]1C=C(C)C)C3=O [GARCICOWIN D] | 57.7% | – | – | Non-toxic | Non-toxic
6 | C=C(C)[C@@H]1C[C@]23C[C@H](CC=C(C)C)C(C)(C)[C@](CC=C(C)C)(C(=O)C(C(=O)c4ccc(O)c(O)c4)=C2O[C@H]1C=C(C)C)C3=O [GARCINIALIPTONE B] | 73.8% | – | – | Non-toxic | Non-toxic
7 | CC(C)=CCC/C(C)=C/C[C@@H]1C[C@@]2(C/C=C(\C)CCC=C(C)C)C(=O)[C@](CC=C(C)C)(C(=O)C(C(=O)c3ccc(O)c(O)c3)=C2O)C1(C)C [GUTTIFERONE B] | Active | Active | – | Non-toxic | Non-toxic
8 | CC(C)=CCC/C(C)=C/C[C@@H]1C[C@]2(CC=C(C)C)C(=O)[C@@](CC=C(C)C)(C(=O)C(C(=O)c3ccc(O)c(O)c3)=C2O)C1(C)C [OBLONGIFOLIN B] | Active | Active | – | Non-toxic | Non-toxic
9 | CC(C)=CCC/C(C)=C/C[C@@H]1C[C@]2(CC=C(C)C)C(=O)[C@@](CC=C(C)C)(C(=O)C(C(=O)c3ccc(O)c(O)c3)=C2O)[C@@]1(C)CCC=C(C)C [OBLONGIFOLIN C] | Active | Active | – | Non-toxic | Non-toxic
10 | CC(C)=CCC/C(C)=C/C[C@H]1C[C@]2(C/C=C(\C)CCC=C(C)C)C(=O)[C@@](CC=C(C)C)(C(=O)C(C(=O)c3ccc(O)c(O)c3)=C2O)C1(C)C [OBLONGIFOLIN D] | inactive | inactive | – | Non-toxic | Non-toxic
